Results as given in ChEMBL document CHEMBL4354879, “Bioisosteric Discovery of NPA101.3, a Second-Generation RET/VEGFR2 Inhibitor Optimized for Single-Agent Polypharmacology” (J Med Chem, 2020).
Activity calls are given as the source filed them. The rule behind the calls is not given here.

Experiments:
[1] = tested on: Mus musculus; assay: In vivo inhibition of RET isoform 9 C634Y mutant transfected in mouse NIH/3T3 cells implanted BALB/c nu/nu mouse assessed as reduction in RET phosphorylation at Y1062 residue at 3 mg/kg, po administered once daily via gavage for 2 days measured 3 hrs post-last dose by Western blot analysis
[2] = tested on: Proto-oncogene tyrosine-protein kinase receptor Ret (Homo sapiens), P07949 [C634R]; assay: Inhibition of RET […] C634R mutant (unknown origin) expressed in mouse BAF3 cells assessed as reduction in RET phosphorylation at Y1062 residue at 0.3 to 30 nM measured after 2 hrs by Western blot analysis; format: cell-based
Procedure, shortened: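 Ba/F3 cells stably expressing long-isoform RET-51 mutants (electroporation), cultured in RPMI/10% FCS without IL-3; RET phosphorylation read by Western blot with anti-phospho-Y905 and anti-phospho-Y1062 antibodies, ECL detection.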

[3] = tested on: A549; assay: Effect on MAPK phosphorylation in RET deficient human A549 cells at 1 to 100 nM measured after 2 hrs by western blot analysis; format: cell-based
[4] = molecular target: T1, Coiled-coil domain-containing protein 6/Tyrosine-protein kinase receptor RET (Homo sapiens) (UniProt P07949+Q16204); assay: Inhibition of CCDC6/RET in human LC2/ad cells assessed as reduction in SHC phosphorylation at 0.3 to 30 nM measured after 2 hrs by Western blot analysis; format: cell-based
[5] = molecular target: T2, SHC-transforming protein 1 (Homo sapiens) (UniProt P29353); assay: Effect on SHC phosphorylation in RET deficient human Calu1 cells at 1 to 100 nM measured after 2 hrs by western blot analysis
T2 sequence (whole entry): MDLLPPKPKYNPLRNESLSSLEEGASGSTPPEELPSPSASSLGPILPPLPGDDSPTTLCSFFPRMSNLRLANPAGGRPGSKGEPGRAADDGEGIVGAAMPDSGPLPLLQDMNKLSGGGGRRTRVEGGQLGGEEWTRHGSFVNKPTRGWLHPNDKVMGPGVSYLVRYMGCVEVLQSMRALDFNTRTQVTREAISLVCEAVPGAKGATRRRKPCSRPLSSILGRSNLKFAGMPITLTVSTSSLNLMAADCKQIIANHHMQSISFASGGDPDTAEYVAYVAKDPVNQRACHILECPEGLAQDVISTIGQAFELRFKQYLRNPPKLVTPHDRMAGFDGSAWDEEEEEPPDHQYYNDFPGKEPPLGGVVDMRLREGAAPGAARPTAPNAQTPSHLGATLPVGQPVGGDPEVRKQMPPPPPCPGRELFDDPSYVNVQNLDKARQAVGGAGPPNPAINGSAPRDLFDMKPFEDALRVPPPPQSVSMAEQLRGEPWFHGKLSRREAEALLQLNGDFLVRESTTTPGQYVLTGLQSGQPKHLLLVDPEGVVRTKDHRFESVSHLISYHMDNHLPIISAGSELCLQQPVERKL

[6] = molecular target: Tyrosine-protein kinase HCK (Homo sapiens) (UniProt P08631); assay: Binding affinity to wild-type human full length HCK (M22 to P526 residues) expressed in bacterial expression system at 100 nM by Kinomescan method relative to control
[7] = tested on: Mus musculus; assay: Antitumor activity against BALB/c nu/nu mouse implanted with mouse NIH/3T3 cells harboring HRAS G12V mutant assessed as reduction in tumor formation at 1 to 10 mg/kg, po administered once daily via gavage for 3 days; format: functional, organism-based
Procedure, shortened: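 Nude mice (female BALB/c nu/nu, 6 weeks old) received subcutaneous dorsal inoculation (both sides) of NIH3T3 cells transformed by RET/C634Y (200000) or HRAS/G12V (50000). Four days later, before tumors appeared, mice were randomized to 1.0, 3.0 or 10 mg/kg/day oral gavage (8 mice/group) or vehicle (8 mice). Vehicle was 80% H2O, 19.875% Tween 20, 0.125% xanthan gum. Tumors were measured by caliper every 2–3 days, with volume = A×B²/2.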

[8] = tested on: Mus musculus; assay: In vivo inhibition of RET isoform 9 C634Y mutant transfected in mouse NIH/3T3 cells implanted BALB/c nu/nu mouse assessed as reduction in MAPK phosphorylation in tumor at 1 mg/kg, po administered once daily via gavage for 3 days measured 3 hrs post-last dose by Western blot analysis
[9] = Toxicity in BALB/c nu/nu mouse assessed as change in alkaline phosphatase level at 10 mg/kg, po administered daily for 7 days; format: organism-based; conditions: in vivo, 168 h
Procedure, shortened: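 Mice dosed orally with 10 mg/kg/day for 7 days; standard blood markers of organ damage measured.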

[10] = Toxicity in BALB/c nu/nu mouse assessed as change in total protein level at 10 mg/kg, po administered daily for 7 days; format: organism-based; conditions: in vivo, 168 h
[11] = species on record: Homo sapiens; assay: Effect on MAPK phosphorylation in RET deficient human PC9 cells at 1 to 100 nM measured after 2 hrs by western blot analysis
[12] = tested on: GTPase HRas (Homo sapiens), P01112 [G12V]; assay: Inhibition of HRAS G12V mutant (unknown origin) expressed in mouse NIH/3T3 cells assessed as reduction in cell proliferation up to 100 nM supplemented with fresh medium containing compound for every 2 to 3 days measured at 2 days interval during compound dosing; format: cell-based
Procedure, shortened: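 NIH3T3 transformants seeded 10000/well in 2% calf serum; next day drug or vehicle added, medium changed every 2–3 days; cells counted every 2 days; IC50 from curve fit of last-day counts.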

[13] = tested on: Proto-oncogene tyrosine-protein kinase receptor Ret (Homo sapiens), P07949 [M918T]; assay: Inhibition of RET isoform 9 M918T mutant (unknown origin) expressed in rat Rat1 assessed as reduction in RET phosphorylation at Y905 residue at 1 to 100 nM measured after 2 hrs by Western blot analysis; format: cell-based
Procedure, shortened: (§1)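 Serum-starved RAT1 (RET point mutants) or NIH3T3 (RET rearrangements) cells expressing short RET-9 isoform, treated 2 h; 50 μg total lysate immunoblotted with anti-phospho-Y1062 and anti-phospho-Y905 RET antibodies, normalized to total RET; ECL detection. Compound from 50 mM DMSO stock diluted in growth medium.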

[14] = tested on: BaF3; assay: Cytotoxicity against mouse BAF3 cells assessed as reduction in cell proliferation supplemented with fresh medium containing compound for every 2 to 3 days and measured daily; format: cell-based
Procedure, shortened: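 Ba/F3 cells (parental with IL-3 10 ng/mL; RET/C634R, RET/M918T, NCOA4-RET stable transfectants, RET-51 isoform) were seeded at 200000/well in 10% FCS. Drug or vehicle was added the day after plating, with medium changed every 2–3 days, and cells were counted daily. […] This was a single experiment in triplicate.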

[15] = molecular target: T1, Coiled-coil domain-containing protein 6/Tyrosine-protein kinase receptor RET (Homo sapiens); assay: Inhibition of CCDC6/RET in human LC2/ad cells assessed as reduction in RET phosphorylation at Y1062 residue at 0.3 to 30 nM measured after 2 hrs by Western blot analysis; format: cell-based
[16] = molecular target: Centrosomal protein 43/RET (Homo sapiens) (UniProt P07949+O95684); assay: Inhibition of FGFR1OP/RET isoform 9 (unknown origin) expressed in mouse NIH/3T3 cells assessed as reduction in RET phosphorylation at Y1062 residue at 1 to 100 nM measured after 2 hrs by Western blot analysis; format: cell-based
Procedure, shortened: as §1

T1 sequence (P07949 29-1114 limits assumed): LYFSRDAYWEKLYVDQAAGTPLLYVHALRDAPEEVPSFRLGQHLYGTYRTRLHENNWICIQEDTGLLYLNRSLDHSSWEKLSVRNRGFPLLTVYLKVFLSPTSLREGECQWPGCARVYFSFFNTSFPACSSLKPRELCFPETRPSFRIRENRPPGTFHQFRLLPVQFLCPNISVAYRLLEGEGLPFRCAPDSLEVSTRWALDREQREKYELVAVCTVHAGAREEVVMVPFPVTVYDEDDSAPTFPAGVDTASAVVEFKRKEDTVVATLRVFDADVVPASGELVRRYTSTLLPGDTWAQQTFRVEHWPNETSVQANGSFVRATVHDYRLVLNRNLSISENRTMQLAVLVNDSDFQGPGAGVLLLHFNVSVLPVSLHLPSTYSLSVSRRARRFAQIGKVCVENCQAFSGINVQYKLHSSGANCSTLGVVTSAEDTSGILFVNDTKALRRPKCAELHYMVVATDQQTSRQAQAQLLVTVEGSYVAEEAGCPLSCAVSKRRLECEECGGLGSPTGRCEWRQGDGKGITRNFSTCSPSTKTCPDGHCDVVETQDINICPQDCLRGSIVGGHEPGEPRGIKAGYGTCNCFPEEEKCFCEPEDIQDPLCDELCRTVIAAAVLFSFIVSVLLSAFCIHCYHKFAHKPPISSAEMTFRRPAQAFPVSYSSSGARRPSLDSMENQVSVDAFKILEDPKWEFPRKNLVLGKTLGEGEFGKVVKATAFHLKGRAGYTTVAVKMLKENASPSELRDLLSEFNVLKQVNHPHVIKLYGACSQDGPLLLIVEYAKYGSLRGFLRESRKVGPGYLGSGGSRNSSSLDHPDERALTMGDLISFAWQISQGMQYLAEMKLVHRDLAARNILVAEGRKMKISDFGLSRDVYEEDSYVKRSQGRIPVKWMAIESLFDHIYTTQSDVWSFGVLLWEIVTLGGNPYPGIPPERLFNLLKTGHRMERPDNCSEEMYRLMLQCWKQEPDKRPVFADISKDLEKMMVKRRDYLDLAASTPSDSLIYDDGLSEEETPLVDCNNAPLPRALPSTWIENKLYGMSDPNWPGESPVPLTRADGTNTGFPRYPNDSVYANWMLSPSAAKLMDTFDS
T1 sequence (Q16204 2-474 partner limits assumed): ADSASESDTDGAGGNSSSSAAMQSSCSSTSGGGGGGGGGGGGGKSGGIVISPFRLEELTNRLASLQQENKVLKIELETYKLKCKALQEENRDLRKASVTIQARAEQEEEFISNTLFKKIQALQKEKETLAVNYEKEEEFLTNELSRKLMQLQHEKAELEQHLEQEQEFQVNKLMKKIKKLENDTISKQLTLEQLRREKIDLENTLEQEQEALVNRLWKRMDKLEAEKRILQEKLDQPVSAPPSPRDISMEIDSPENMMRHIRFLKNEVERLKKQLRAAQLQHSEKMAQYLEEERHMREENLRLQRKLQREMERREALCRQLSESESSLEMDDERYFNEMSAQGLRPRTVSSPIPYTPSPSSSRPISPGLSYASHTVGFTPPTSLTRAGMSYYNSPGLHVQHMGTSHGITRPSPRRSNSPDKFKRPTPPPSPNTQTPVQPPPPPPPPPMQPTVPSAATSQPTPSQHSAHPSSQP
Centrosomal protein 43/RET (Homo sapiens), sequence (O95684 whole entry, looked up, canonical isoform): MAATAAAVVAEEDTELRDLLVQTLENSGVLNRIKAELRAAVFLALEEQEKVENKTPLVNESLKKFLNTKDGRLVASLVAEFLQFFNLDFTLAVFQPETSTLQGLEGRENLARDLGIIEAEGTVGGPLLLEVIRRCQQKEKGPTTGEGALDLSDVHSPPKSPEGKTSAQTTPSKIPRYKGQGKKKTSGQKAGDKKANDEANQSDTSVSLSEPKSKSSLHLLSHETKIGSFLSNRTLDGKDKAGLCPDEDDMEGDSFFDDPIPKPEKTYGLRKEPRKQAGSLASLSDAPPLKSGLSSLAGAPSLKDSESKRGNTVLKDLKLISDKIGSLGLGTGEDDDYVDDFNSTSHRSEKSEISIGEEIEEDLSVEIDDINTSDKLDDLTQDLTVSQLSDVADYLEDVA
Centrosomal protein 43/RET (Homo sapiens), sequence (P07949 whole entry, looked up, canonical isoform): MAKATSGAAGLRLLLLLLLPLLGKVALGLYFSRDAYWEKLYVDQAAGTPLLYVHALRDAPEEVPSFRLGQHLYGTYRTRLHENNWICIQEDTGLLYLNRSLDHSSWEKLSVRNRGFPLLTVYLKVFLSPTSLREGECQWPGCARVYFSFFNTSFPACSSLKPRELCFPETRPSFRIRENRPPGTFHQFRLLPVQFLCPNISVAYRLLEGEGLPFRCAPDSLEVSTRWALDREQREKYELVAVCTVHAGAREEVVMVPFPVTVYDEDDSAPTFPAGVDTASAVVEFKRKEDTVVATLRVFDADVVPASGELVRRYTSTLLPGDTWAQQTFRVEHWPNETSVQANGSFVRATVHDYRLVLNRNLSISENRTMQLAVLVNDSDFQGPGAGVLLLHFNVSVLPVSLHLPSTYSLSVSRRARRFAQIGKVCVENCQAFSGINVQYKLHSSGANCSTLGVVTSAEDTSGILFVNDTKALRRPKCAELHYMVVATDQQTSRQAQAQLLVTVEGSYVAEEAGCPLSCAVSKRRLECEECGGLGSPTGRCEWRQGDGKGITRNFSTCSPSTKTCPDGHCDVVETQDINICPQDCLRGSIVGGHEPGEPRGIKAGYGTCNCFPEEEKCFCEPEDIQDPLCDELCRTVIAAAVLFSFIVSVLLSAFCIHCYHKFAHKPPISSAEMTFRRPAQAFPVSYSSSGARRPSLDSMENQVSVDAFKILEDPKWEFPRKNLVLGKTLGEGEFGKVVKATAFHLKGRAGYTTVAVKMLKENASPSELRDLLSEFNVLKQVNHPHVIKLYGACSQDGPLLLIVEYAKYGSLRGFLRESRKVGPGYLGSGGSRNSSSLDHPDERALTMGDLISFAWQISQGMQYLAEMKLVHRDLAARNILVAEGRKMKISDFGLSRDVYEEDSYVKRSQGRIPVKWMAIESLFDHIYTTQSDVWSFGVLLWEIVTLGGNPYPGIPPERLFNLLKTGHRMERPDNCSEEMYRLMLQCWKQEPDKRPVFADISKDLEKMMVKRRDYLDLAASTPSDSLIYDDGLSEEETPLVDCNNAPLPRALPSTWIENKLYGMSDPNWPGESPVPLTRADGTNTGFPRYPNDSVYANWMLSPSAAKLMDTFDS
Proto-oncogene tyrosine-protein kinase receptor Ret (Homo sapiens), P07949 [C634R], sequence (P07949 whole entry C634R, canonical isoform): as the sequence (P07949 whole entry, looked up, canonical isoform) above, with C634R counted along it
Tyrosine-protein kinase HCK (Homo sapiens), sequence (P08631 2-526 limits assumed): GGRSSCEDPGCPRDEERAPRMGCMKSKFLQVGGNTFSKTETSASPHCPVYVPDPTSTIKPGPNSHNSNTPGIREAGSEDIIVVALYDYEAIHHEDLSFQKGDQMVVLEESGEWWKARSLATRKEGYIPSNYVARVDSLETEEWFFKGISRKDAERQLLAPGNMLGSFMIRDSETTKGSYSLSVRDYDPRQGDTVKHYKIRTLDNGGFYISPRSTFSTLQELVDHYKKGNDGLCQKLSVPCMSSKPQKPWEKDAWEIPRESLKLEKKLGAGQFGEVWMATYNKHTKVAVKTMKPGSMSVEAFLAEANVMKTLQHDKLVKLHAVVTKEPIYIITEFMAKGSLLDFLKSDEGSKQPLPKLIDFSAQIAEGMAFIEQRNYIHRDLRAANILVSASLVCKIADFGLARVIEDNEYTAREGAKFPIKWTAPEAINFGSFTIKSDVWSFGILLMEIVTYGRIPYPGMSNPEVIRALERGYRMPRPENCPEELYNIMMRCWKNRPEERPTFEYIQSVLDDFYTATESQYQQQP
Proto-oncogene tyrosine-protein kinase receptor Ret (Homo sapiens), P07949 [M918T], sequence (P07949 whole entry M918T, canonical isoform): as the sequence (P07949 whole entry, looked up, canonical isoform) above, with M918T counted along it
GTPase HRas (Homo sapiens), P01112 [G12V], sequence (P01112 whole entry G12V): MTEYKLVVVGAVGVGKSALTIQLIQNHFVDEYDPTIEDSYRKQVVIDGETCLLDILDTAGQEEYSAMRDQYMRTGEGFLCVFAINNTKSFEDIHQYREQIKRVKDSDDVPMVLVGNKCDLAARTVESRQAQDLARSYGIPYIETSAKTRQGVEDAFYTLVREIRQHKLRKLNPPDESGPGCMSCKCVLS

CC(C)(C)c1cc(NC(=O)Cc2ccc(-n3cnc4cc(-c5ccc(S(C)(=O)=O)cc5)ccc43)cc2)no1
inhibition [1]: Active | inhibition [2]: Active | Activity [3]: inactive | inhibition [4]: Active | Activity [5]: inactive | Activity [6]: > 90% | Activity [7]: inactive | inhibition [8]: Active | Activity [9]: Non-Toxic | Activity [10]: Non-Toxic | Activity [11]: inactive | inhibition [12]: inactive | inhibition [13]: Active | IC50 [14]: > 100 nM | inhibition [15]: Active | inhibition [16]: Active
